Laboratory results: ChEMBL document CHEMBL1130289, “Polyanion inhibitors of human immunodeficiency virus and other viruses. 5. Telomerized anionic surfactants derived from amino acids” (J Med Chem, 1997)

Tests used:
[1] = system: Human alphaherpesvirus 2; assay: Concentration required to inhibit HSV-2(G) induced cytopathicity in E6SM cells by 50%; conditions: Human alphaherpesvirus 2, E6SM
[2] = system: Human immunodeficiency virus 2; assay: Concentration required to inhibit HIV-2 induced cytopathicity in MT-4 cells by 50%; assay type: functional, organism-based; conditions: Human immunodeficiency virus 2, MT4
Summary of the method: (§1)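 MT-4 cells were infected with HIV-1 (strain HTLV-IIIB/LAI) or HIV-2 (strain LAV-2 ROD) and exposed to compound. IC50 is the concentration that inhibited HIV-induced cytopathicity by 50%. Values are means of two separate experiments.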

[3] = system: Human respirovirus 3; assay: Concentration required to inhibit parainfluenza-3 induced cytopathicity in Vero cells by 50%; assay type: functional, organism-based; conditions: Human respirovirus 3, Vero
Summary of the method: (§2)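 Virus was added to the cell monolayers in the presence of compound. Incubation continued until the viral cytopathic effect was scored. IC50 is the concentration that reduced virus-induced cytopathicity by 50%.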

[4] = system: E6SM; assay: Minimum cytotoxic concentration required to cause a microscopically detectable alteration of normal cell morphology in E6SM cells; assay type: functional, Homo sapiens
Summary of the method: (§3)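 Uninfected E6SM, HeLa or Vero cells were exposed to compound and examined by microscopy. MCC is the lowest concentration causing a detectable alteration of normal cell morphology.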

[5] = system: Human alphaherpesvirus 1; assay: Concentration required to inhibit HSV-1(KOS) induced cytopathicity in E6SM cells by 50%; conditions: Human alphaherpesvirus 1, E6SM
[6] = system: Vero; assay: Minimum cytotoxic concentration required to cause a microscopically detectable alteration of normal cell morphology in Vero cells; assay type: functional, Chlorocebus sabaeus
Summary of the method: as §3

[7] = system: Mammalian orthoreovirus 1; assay: Concentration required to inhibit reovirus-1 induced cytopathicity in Vero cells by 50%; assay type: functional, organism-based; conditions: Mammalian orthoreovirus 1, Vero
Summary of the method: as §2

[8] = system: Junin virus; assay: Concentration required to inhibit Junin induced cytopathicity in Vero cells by 50%; assay type: functional, organism-based; conditions: Mammarenavirus juninense
[9] = system: Poliovirus 1; assay: Concentration required to inhibit Polio-1 induced cytopathicity in HeLa cells by 50%; assay type: functional, organism-based; conditions: Enterovirus C
[10] = system: Human alphaherpesvirus 1; assay: Concentration required to inhibit HSV-1 TK-(B2006) induced cytopathicity in E6SM cells by 50%; conditions: Human alphaherpesvirus 1, E6SM
[11] = system: Tacaribe virus; assay: Concentration required to inhibit Tacaribe induced cytopathicity in Vero cells by 50%; assay type: functional, cell-based; conditions: Mammarenavirus tacaribeense
[12] = system: Human immunodeficiency virus 1; assay: Concentration required to inhibit HIV-1 induced cytopathicity in MT-4 cells by 50%; assay type: functional, organism-based; conditions: Human immunodeficiency virus 1, MT4
Summary of the method: as §1

[13] = system: Human immunodeficiency virus 2; assay: Concentration required to inhibit by 50% syncytium formation between MOLT-4 cells and HIV-2 (ROD) infected HUT-78 cells; assay type: functional, organism-based; conditions: Human immunodeficiency virus 2, MOLT-4
Summary of the method: (§4)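 Uninfected MOLT-4 cells were co-cultured with HUT-78 cells chronically infected with HIV-1 (IIIB) or HIV-2 (ROD), in the presence of compound. The end point was syncytium formation, and IC50 is the concentration giving 50% inhibition. Values are means of two separate experiments.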

[14] = system: Human immunodeficiency virus 1; assay: Concentration required to inhibit by 50% syncytium formation between MOLT-4 cells and HIV-1(IIIB); assay type: functional, organism-based; conditions: Human immunodeficiency virus 1, MOLT-4
Summary of the method: as §4

[15] = system: Vesicular stomatitis virus; assay: Concentration required to inhibit vesicular stomatitis induced cytopathicity in E6SM cells by 50%; assay type: functional, organism-based
[16] = system: Coxsackievirus; assay: Concentration required to inhibit Coxsackie induced cytopathicity in HeLa cells by 50%; assay type: functional, organism-based
Summary of the method: as §2

[17] = system: HeLa; assay: Minimum cytotoxic concentration required to cause a microscopically detectable alteration of normal cell morphology in HeLa cells; assay type: functional, Homo sapiens
Summary of the method: as §3

[18] = system: Sindbis virus; assay: Concentration required to inhibit Sindbis induced cytopathicity in Vero cells by 50%; assay type: functional, organism-based
Summary of the method: as §2

[19] = system: HEL; assay: Minimum cytotoxic concentration required to cause a microscopically detectable alteration of normal cell morphology in HEL cells; assay type: functional, Homo sapiens
[20] = system: Human betaherpesvirus 5; assay: Concentration required to inhibit HCMV(Davis) induced cytopathicity in HEL cells by 50%; assay type: functional, organism-based; conditions: Human betaherpesvirus 5, HEL
Summary of the method: as §2

[21] = system: MT4; assay: Concentration required to reduce the viability of mock-infected MT-4 cells by 50%; assay type: functional; conditions: Homo sapiens
Summary of the method: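 Mock-infected MT-4 cells were exposed to compound. CC50 is the concentration that reduced cell viability by 50%. Values are means of two separate experiments.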

[22] = system: Human betaherpesvirus 5; assay: Concentration required to inhibit HCMV(AD169) induced cytopathicity in HEL cells by 50%; assay type: functional, organism-based; conditions: Human betaherpesvirus 5, HEL
Summary of the method: as §2

[23] = system: CEM-4; assay: Cytotoxic concentration required to reduce the viability of uninfected cells by 50% after 5 days of incubation in the presence on CEM-4 cells.; assay type: functional; conditions: Homo sapiens, CEM-4, 120 h
Summary of the method: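 Uninfected CEM-4 cells were incubated with compound for 5 days. CC50 is the concentration that reduced viability by 50%. Values average at least two separate experiments.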

[24] = system: Semliki Forest virus; assay: Concentration required to inhibit forest induced cytopathicity in Vero cells by 50%; assay type: functional, organism-based
Summary of the method: as §2

[25] = system: Human immunodeficiency virus 1; assay: Inhibitory concentration required to inhibit HIV-induced cytopathicity in CEM-4 cells by 50% based in the MTT assay; Not active; assay type: functional, organism-based
[26] = system: Vaccinia virus; assay: Concentration required to inhibit Vaccinia induced cytopathicity in E6SM cells by 50%; assay type: functional, organism-based; conditions: Orthopoxvirus vaccinia
[27] = system: Human immunodeficiency virus 1; assay: Inhibitory concentration required to inhibit HIV-induced cytopathicity in CEM-4 cells by 50% based in the MTT assay; assay type: functional, organism-based; conditions: Human immunodeficiency virus 1, CEM-4

Row | SMILES | IC50 [1] [µg/mL] | IC50 [2] [µg/mL] | IC50 [3] [µg/mL] | MMC [4] [µg/mL] | IC50 [5] [µg/mL] | MMC [6] [µg/mL] | IC50 [7] [µg/mL] | IC50 [8] [µg/mL] | IC50 [9] [µg/mL] | IC50 [10] [µg/mL] | IC50 [11] [µg/mL] | IC50 [12] [µg/mL] | IC50 [13] [µg/mL] | IC50 [14] [µg/mL] | IC50 [15] [µg/mL] | IC50 [16] [µg/mL] | MMC [17] [µg/mL] | IC50 [18] [µg/mL] | MMC [19] [µg/mL] | IC50 [20] [µg/mL] | further results
1 | CCCCCCCCCCCCSCCCCCCCCCCCCC(=O)NCCCCCCCCCCC(=O)[O-].[Na+] | > 200 | 47 | > 200 | >200 | > 200 | >200 | > 200 | > 50 | > 200 | > 200 | > 50 | 20 | 150 | 50 | > 200 | > 200 | >200 | > 200 | >50 | 35 | CC50 [21]: 136 µg/mL; IC50 [22]: > 50 µg/mL; CC50 [23]: 37 µg/mL; IC50 [24]: > 200 µg/mL; IC50 [25]: Not Active; IC50 [26]: > 200 µg/mL
2 | CCCCCCCCCCCCSCCCCCCCCCCCCCCCCCCCCCCCCCCCCCCCCCCCCCCCCCCCCCCCCCCC(=O)N(CC)CCCCCCCCCCC(=O)NC(CCC(=O)[O-])C(=O)O.[Na+] (stereo not drawn) | > 40 | 7 | > 10 | 100 | 20 | >40 | > 10 | > 50 | > 200 | 40 | > 50 | 0.1 | 30 | 6 | > 40 | > 200 | >200 | > 10 | >50 | 5 | IC50 [27]: 1 µg/mL; CC50 [21]: > 250 µg/mL; IC50 [22]: 10 µg/mL; CC50 [23]: > 300 µg/mL; IC50 [24]: > 10 µg/mL; IC50 [26]: > 40 µg/mL
3 | CCCCCCCCCCCCSCCCCCCCCCCCCCCCCCCCCCCCCCCCCCCCCC(=O)N(CC)CCCCCCCCCCC(=O)[O-].[Na+] | 20 | > 29 | > 200 | 100 | > 40 | >200 | > 200 | 20 | > 200 | > 200 | > 20 | > 16 | 50 | 30 | > 40 | > 200 | >200 | > 200 | >50 | 9 | IC50 [27]: > 11 µg/mL; CC50 [21]: 30 µg/mL; IC50 [22]: 9 µg/mL; CC50 [23]: 27 µg/mL; IC50 [24]: > 200 µg/mL; IC50 [26]: > 40 µg/mL
